Here are results for 15 compounds from ChEMBL document CHEMBL1152285 (Bioorg Med Chem Lett, 2008).

Active and inactive are the calls of the source. No cut-off for these calls is given here. A value given as a limit tells only on which side of the number the result lay.

What is called IC50 is the concentration at which inhibition is half-maximal. One may read the half-life as the time in which the quantity being followed falls by half. A word on the inhibition: it is the share of the control response that was lost under treatment. Broadly, the EC50 is the concentration needed to bring the measured effect to its halfway point.

The subject of one data set is Hepatocyte. As to the kind of experiment: Toxicity in human hepatocytes by MTS assay. The format is cell-based.
Data set [1] in a line: Inhibition of histidine-tagged HDAC4 wild type catalytic domain purified from Escherichia coli after 10 mins. The gist of the method:
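His-tagged HDAC4 catalytic domain (653-1084) expressed in E. coli. Trifluoroacetamide substrate then added for 1 h at 37 °C. Stopped with developer/TSA; fluorescence read at ex 360/em 460. IC50 values are means of >2 experiments.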

A further data set deals with Histone deacetylase 1 (Homo sapiens, UniProt Q13547). The data set can be described thus: Inhibition of HDAC1 purified from HEK293 cells by Western blot. In kind it is cell-free. (Immunoblotting shows a protein as a band on a membrane.)
Histone deacetylase 1, sequence (Q13547 whole entry): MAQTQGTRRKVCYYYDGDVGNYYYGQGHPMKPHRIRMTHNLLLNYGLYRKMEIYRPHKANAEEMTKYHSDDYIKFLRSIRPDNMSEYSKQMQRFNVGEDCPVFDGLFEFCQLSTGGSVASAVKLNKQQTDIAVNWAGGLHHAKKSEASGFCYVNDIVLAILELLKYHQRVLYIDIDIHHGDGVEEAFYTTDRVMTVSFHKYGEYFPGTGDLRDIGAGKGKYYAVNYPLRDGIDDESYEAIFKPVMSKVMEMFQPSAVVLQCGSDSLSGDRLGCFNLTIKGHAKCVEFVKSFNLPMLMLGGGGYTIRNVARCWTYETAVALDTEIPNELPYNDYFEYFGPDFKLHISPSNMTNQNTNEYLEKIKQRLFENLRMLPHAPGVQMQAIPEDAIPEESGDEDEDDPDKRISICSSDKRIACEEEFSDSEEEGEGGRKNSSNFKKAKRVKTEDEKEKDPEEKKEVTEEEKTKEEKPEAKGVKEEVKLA
Data set [2] concerns the target T1, Cytochrome P450 2C9 (Homo sapiens, UniProt P11712). As to the kind of experiment: Inhibition of CYP2C9 in human hepatocytes. The format is ADME, cell-based, Hepatocyte. The method in brief:
(§1)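 Human hepatocytes. Read-out is CYP2C9-mediated 4'-hydroxylation of 4'-tritiated diclofenac, measured as tritiated water. Run without serum and with 10% FBS added. IC50 values are means of >2 experiments.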

Data set [3] in a line: Stability in human HCT116 cells by LCMS/MS in presence of 10% fetal bovine serum. In kind it is ADME, cell-based, HCT-116. The method in brief: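 Compounds at 1 and 5 µM incubated with HCT116 cells in medium with 10% FBS for up to 24 h. Aliquots taken over time and analysed by LCMS/MS. A cell-free medium control was run. Half-life was derived.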
The target of data set [4] is T1, Cytochrome P450 2C9. As to the kind of experiment: Inhibition of CYP2C9 in human liver microsomes. In kind it is ADME, Microsome. The gist of the method:
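Human liver microsomes. Read-out is tritium released as tritiated water on CYP2C9-mediated 4'-hydroxylation of diclofenac tritiated at the 4' position. IC50 values are means of >2 experiments.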
On the technique in general: Liver microsomes are vesicles of endoplasmic reticulum, rich in cytochrome P450 enzymes.

Data set [5] deals with T2, Protein deacetylase HDAC6 (Homo sapiens, UniProt Q9UBN7).
T2 sequence (Q9UBN7 whole entry): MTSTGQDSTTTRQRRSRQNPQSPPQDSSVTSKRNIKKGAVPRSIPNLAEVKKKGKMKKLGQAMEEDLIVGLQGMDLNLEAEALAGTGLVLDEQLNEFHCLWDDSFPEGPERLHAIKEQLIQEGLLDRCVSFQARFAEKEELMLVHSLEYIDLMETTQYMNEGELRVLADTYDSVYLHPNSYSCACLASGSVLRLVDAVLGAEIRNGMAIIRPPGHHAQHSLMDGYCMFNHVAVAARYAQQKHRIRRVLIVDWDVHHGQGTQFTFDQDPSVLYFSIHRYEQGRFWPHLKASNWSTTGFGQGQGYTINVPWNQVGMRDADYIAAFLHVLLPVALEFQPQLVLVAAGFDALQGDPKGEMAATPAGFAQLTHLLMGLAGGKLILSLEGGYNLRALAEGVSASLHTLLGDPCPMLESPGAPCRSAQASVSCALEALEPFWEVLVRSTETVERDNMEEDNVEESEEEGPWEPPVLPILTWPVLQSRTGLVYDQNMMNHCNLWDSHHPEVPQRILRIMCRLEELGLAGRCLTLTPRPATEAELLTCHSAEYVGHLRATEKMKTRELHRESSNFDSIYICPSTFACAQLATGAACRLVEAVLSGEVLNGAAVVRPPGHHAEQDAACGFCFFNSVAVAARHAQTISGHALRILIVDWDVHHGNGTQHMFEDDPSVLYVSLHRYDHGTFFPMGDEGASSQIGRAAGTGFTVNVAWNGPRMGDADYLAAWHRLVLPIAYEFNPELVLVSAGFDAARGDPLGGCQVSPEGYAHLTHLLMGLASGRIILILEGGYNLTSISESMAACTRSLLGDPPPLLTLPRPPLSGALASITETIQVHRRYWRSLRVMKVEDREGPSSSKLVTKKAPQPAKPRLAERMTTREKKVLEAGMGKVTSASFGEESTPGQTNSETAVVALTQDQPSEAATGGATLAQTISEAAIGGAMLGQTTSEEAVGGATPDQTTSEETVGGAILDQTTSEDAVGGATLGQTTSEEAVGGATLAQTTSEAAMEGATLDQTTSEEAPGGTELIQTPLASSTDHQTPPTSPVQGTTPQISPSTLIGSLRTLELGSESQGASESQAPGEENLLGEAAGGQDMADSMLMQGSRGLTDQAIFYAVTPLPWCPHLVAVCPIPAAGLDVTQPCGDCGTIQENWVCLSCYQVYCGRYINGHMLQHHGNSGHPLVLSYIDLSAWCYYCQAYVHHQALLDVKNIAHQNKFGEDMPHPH
The data set can be described thus: Inhibition of HDAC6 purified from HEK293 cells by Western blot. In kind it is cell-free.

Data set [6] deals with T1, Cytochrome P450 2C9. As to the kind of experiment: Inhibition of CYP2C9 in human hepatocytes in presence of 10% fetal bovine serum. In kind it is ADME, cell-based, Hepatocyte. The method in brief:
as §1

Data set [7] addresses T3, Histone deacetylase (Homo sapiens) (UniProt Q13547+O15379+Q9UBN7+Q92769+Q9UQL6+Q8WUI4+Q9BY41+Q96DB2+P56524+Q9UKV0+Q969S8). The settings on record: HCT-116, 25 uM.
The next data set addresses Histone deacetylase 3 (Homo sapiens, UniProt O15379). The data set can be described thus: Inhibition of HDAC3 purified from HEK293 cells by Western blot. In kind it is cell-free.
Data set [8] has as its target Histone deacetylase. As to the kind of experiment: Inhibition of HDAC in human HCT116 cells assessed as alpha-tubulin deacetylation. The format is cell-based. The settings on record: hct-116. The method in brief:
(§2)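 HCT116 cells treated 24 h. Alpha-tubulin acetylation measured, with the signal from 10 µM SAHA taken as 100% activation. Values are means of >2 experiments.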

Data set [9] deals with Histone deacetylase. The data set can be described thus: Inhibition of HDAC in human HCT116 cells assessed as histone H3 deacetylation. The format is cell-based. The settings on record: hct-116.
Data set [10] has as its target T3, Histone deacetylase (Homo sapiens). The data set can be described thus: Inhibition of HDAC in human HCT116 cells assessed as alpha-tubulin deacetylation at 50 uM after 24 hrs relative to 10 uM SAHA. In kind it is cell-based. The settings on record: HCT-116. The gist of the method: as §2
Data set [11] shares this target. The data set can be described thus: Inhibition of HDAC in human HCT116 cells assessed as histone H3 deacetylation up to 10 uM. The settings on record: HCT-116. The format is cell-based.
Data set [12] can be described thus: Toxicity in human […] by MTS assay.
The target of data set [13] is T3, Histone deacetylase (Homo sapiens). The data set can be described thus: Inhibition of HDAC in human HCT116 cells assessed as alpha-tubulin deacetylation up to 10 uM after 24 hrs. The format is cell-based. The settings on record: HCT-116. The method in brief:
as §2

Data set [14] can be described thus: Stability in human HCT116 cells S9 fraction by LCMS/MS in presence of NADPH. In kind it is ADME, subcellular. The method in brief:
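S9 at 1 mg/ml with 1 mM NADPH plus a regenerating system, 37 °C with low shaking. Stopped with 1N HCl, centrifuged, supernatant diluted with acetonitrile containing internal standard, analysed by LCMS/MS.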

Data set [15] has as its target T3, Histone deacetylase (Homo sapiens). The settings on record: HCT-116, 50 uM.

T1 sequence (P11712 whole entry): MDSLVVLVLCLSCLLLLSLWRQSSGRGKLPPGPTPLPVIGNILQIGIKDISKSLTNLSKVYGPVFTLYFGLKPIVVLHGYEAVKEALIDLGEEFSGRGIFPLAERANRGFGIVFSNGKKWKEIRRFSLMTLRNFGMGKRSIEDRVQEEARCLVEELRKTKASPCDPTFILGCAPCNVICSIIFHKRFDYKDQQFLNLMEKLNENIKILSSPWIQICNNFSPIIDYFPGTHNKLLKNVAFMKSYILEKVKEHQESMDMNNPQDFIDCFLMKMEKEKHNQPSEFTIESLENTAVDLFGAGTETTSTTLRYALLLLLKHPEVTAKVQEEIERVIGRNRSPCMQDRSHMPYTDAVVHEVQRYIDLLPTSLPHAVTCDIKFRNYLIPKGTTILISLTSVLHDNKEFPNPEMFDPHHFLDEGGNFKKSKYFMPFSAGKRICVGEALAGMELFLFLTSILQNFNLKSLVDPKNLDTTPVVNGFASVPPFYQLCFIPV
Histone deacetylase 3, sequence (O15379 whole entry): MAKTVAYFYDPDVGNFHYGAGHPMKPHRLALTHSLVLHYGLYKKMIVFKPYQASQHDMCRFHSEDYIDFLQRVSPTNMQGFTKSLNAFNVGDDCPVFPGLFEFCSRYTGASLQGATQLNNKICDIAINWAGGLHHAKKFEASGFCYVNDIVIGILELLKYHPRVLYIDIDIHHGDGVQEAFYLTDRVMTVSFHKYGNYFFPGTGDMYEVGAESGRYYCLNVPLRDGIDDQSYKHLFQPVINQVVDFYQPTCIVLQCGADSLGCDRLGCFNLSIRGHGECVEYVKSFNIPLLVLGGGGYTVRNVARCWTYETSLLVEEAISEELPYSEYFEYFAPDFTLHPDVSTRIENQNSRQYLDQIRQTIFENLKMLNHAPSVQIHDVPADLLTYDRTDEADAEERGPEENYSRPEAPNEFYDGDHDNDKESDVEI

With `CC(NC(=O)c1ccc(C(=O)C(F)(F)F)s1)c1cccc2ccccc12` (stereo not drawn), the Activity result with Hepatocyte was “Non-toxic”. Besides, the IC50 in data set [1] turned out to be 170 nM; against Histone deacetylase 1 it was 830 nM; against Cytochrome P450 2C9 [2], 11000 nM; against Cytochrome P450 2C9 [4] it was 1400 nM; in [5] it was 360 nM; at Cytochrome P450 2C9 [6] it was 17000 nM. At Histone deacetylase 3, this compound showed an IC50 of 840 nM. Further, the half-life in data set [3] was 3 h. Further, in data set [7], the inhibition is 50%.

With `CC(NC(=O)c1ccc(C(=O)C(F)(F)F)s1)c1ccncc1` (stereo not drawn), in the data set with Hepatocyte, the Activity entry is listed as “Non-toxic”. Besides, the IC50 in data set [1] was 90 nM; against Histone deacetylase 1 it was 1600 nM; at Cytochrome P450 2C9 [2], 10000 nM; on Cytochrome P450 2C9 [4], 13000 nM; in [5], 260 nM; on Cytochrome P450 2C9 [6], 3000 nM. Moreover, 1500 nM corresponded to half-maximal inhibition on Histone deacetylase 3 (IC50). Also, the EC50 on Histone deacetylase [8] is 10000 nM; on Histone deacetylase [9], greater than 35000 nM. The half-life in data set [3] was 5 h.

For `COc1cccc(N2CCN(C(=O)c3ccc(C(=O)C(F)(F)F)s3)CC2)c1`, the Activity result in the data set with Hepatocyte was “Non-toxic”. Besides, the IC50 in data set [1] is 480 nM; at Cytochrome P450 2C9 [2], 8000 nM; against Cytochrome P450 2C9 [4] it was 5000 nM; in data set [5], 170 nM; at Cytochrome P450 2C9 [6], 8000 nM. The inhibition in data set [10] is 50%.

For `COc1ccc(Cl)cc1N1CCN(C(=O)c2ccc(C(=O)C(F)(F)F)s2)CC1`, the Activity entry (in the data set with Hepatocyte; in data set [12]) was “Non-toxic” each time. Besides, the half-inhibitory concentration (IC50) was 530 nM in data set [1]; 4400 nM against Histone deacetylase 1; 1800 nM on Cytochrome P450 2C9 [2]; 1800 nM against Cytochrome P450 2C9 [4]; 175 nM in [5]; greater than 10000 nM against Histone deacetylase 3. Also, in data set [3], the half-life is 2 h. The result in data set [11] and in data set [13] was inactive.

Regarding `O=C(c1ccc(C(=O)C(F)(F)F)s1)N1CCc2ccccc21`, the IC50 in [1] amounted to 150 nM; against Histone deacetylase 1, 1300 nM; in data set [5], 130 nM; on Histone deacetylase 3, 1400 nM.

Consider `CN(Cc1ccccc1)C(=O)c1ccc(C(=O)C(F)(F)F)s1`, for which the half-maximal inhibitory concentration (IC50) in [1] was 510 nM; against Histone deacetylase 1, 890 nM; against Histone deacetylase 3, 560 nM.

Regarding `O=C(c1ncc(C(=O)C(F)(F)F)s1)N1CCc2ccccc21`, the half-inhibitory concentration (IC50) in data set [1] is 13 nM; on Histone deacetylase 1, 1600 nM; in data set [5], 410 nM. For the same compound, the half-life in data set [14] is 0.333 h. Further, the result in data set [13] was inactive.

Regarding `O=C(c1ccc(C(=O)C(F)(F)F)s1)N1CCn2c(-c3ccccc3)cnc2C1`, the IC50 is 300 nM in data set [1], 4700 nM on Histone deacetylase 1 and greater than 5000 nM against Histone deacetylase 3.

In the case of `O=C(c1ccc(C(=O)C(F)(F)F)[nH]1)N1CCc2ccccc21`, the half-life in data set [14] was determined as 0.25 h. This compound also came in with an IC50 in data set [5] of 580 nM.

On to `O=C(c1ccc(C(=O)C(F)(F)F)s1)N1CCC(c2nnc(-c3ccccc3)o2)CC1`, for which the Activity entry in the data set on Hepatocyte was “Non-toxic”. Besides, the IC50 was determined as 70 nM in data set [1]; 1300 nM against Histone deacetylase 1; 8000 nM against Cytochrome P450 2C9 [2]; 8000 nM at Cytochrome P450 2C9 [4]; 160 nM in [5]; 5000 nM on Cytochrome P450 2C9 [6]. The IC50 against Histone deacetylase 3 turned out to be 2800 nM. For the same compound, in data set [3], the half-life is 2 h.

`C[C@H](NC(=O)c1ccc(C(=O)C(F)(F)F)s1)c1ccccc1`: the IC50 was determined as 170 nM in [1], 5000 nM at Histone deacetylase 1 and 150 nM in [5].

`Cc1noc(-c2ccc(C(=O)C(F)(F)F)s2)n1` had an IC50 in data set [1] of 75 nM. In addition, on Histone deacetylase [8], the EC50 amounted to 6500 nM. Moreover, the half-life in data set [14] is greater than 2 h.

As for `O=C(NCc1ccccc1Cl)c1ccc(C(=O)C(F)(F)F)s1`, the IC50 came out at 100 nM in [1], 550 nM against Histone deacetylase 1 and 190 nM in data set [5]. Also, the half-life in data set [14] was 0.25 h. The outcome in [13] was inactive.

Regarding `O=C(NCC1CCCCC1)c1ccc(C(=O)C(F)(F)F)cn1`, in data set [14], the half-life is greater than 2 h. Further, in data set [5], 3320 nM corresponded to half-maximal inhibition (IC50).

On to `CN(Cc1ccc2nccnc2c1)C(=O)c1ccc(C(=O)C(F)(F)F)s1`, for which the inhibition in data set [15] is 40%. Besides, the IC50 in data set [1] is 100 nM. Also, at Histone deacetylase [8], the EC50 is 12000 nM. In addition, the half-life in data set [14] was 0.333 h; in [3] it was 3.5 h.
